Assay results: ChEMBL document CHEMBL5724801, “EUbOPEN Chemogenomics Library - Multiplex” (2024)
Several values for one entry are separate records, joined by “and”; a condition that tells them apart may be missing. Equal entries are not always repeated.

Tested on: U2OS
Test: Multiplex assay against U2OS
Assay type: toxicity, cell-based
Conditions: human
In short: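 Cells stained live at seeding with Hoechst33342, BioTracker Green Microtubule Cytoskeleton Dye, MitoTracker Red and Annexin V Alexa Fluor 680 were imaged on a CQ1 microscope at 37°C and 5% CO2 after compound addition. Their classification by CellPathfinder machine-learning gating ran from Hoechst high-intensity objects versus normal cells, to healthy, pyknosed or fragmented nuclei among normal cells, to mitotic or apoptotic among pyknosed cells. Tubulin, mitochondrial-mass and membrane-permeability phenotypes are per cents of healthy-nucleus cells.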

[1] = 12 h, 1 µM, compound concentration 1 uM
[2] = 12 h, 10 µM, compound concentration 10 uM
[3] = 24 h, 1 µM, compound concentration 1 uM
[4] = 24 h, 10 µM, compound concentration 10 uM
[5] = 48 h, 1 µM, compound concentration 1 uM
[6] = 48 h, 10 µM, compound concentration 10 uM

Br.CS(=O)(=O)Nc1c(O)ccc2c1CCCC2C1=NCCN1 (configuration not stated)
Population Apoptotic (%) [1]: 63% and 80%
Population Fragmented Nuclei (%) [1]: 20% and 13%
Population Healthy Nuclei (%) [1]: 75% and 82%
Population Hoechst High Intensity Objects (%) [1]: 2% and 0%
Population Membrane Permeable-Phenotype (%) [1]: 3% and 5%
Population Mitochondria Different-Phenotype (%) [1]: 2% and 1%
Population Mitotic Cells (%) [1]: 36% and 20%
Population Normal (%) [1]: 97% and 100%
Population Pyknosed Nuclei (%) [1]: 3%
Population Tubulin-Different-Phenotype (%) [1]: 2% and 1%
Total Cell Count [1]: 288 and 151
Population Apoptotic (%) [2]: 69% and 100%
Population Fragmented Nuclei (%) [2]: 36% and 22%
Population Healthy Nuclei (%) [2]: 57% and 75%
Population Hoechst High Intensity Objects (%) [2]: 1% and 0%
Population Membrane Permeable-Phenotype (%) [2]: 8% and 6%
Population Mitochondria Different-Phenotype (%) [2]: 0% and 6%
Population Normal (%) [2]: 98% and 100%
Population Pyknosed Nuclei (%) [2]: 6% and 2%
Population Tubulin-Different-Phenotype (%) [2]: 1%
Total Cell Count [2]: 215 and 84
Population Apoptotic (%) [3]: 76% and 92%
Population Fragmented Nuclei (%) [3]: 18% and 14%
Population Healthy Nuclei (%) [3]: 73% and 78%
Population Hoechst High Intensity Objects (%) [3]: 2% and 1%
Population Membrane Permeable-Phenotype (%) [3]: 3% and 7%
Population Mitochondria Different-Phenotype (%) [3]: 2%
Population Normal (%) [3]: 97% and 98%
Population Pyknosed Nuclei (%) [3]: 7%
Population Tubulin-Different-Phenotype (%) [3]: 2% and 4%
Total Cell Count [3]: 341 and 185
Population Apoptotic (%) [4]: 86% and 100%
Population Fragmented Nuclei (%) [4]: 31% and 16%
Population Healthy Nuclei (%) [4]: 62% and 80%
Population Hoechst High Intensity Objects (%) [4]: 2% and 0%
Population Membrane Permeable-Phenotype (%) [4]: 5% and 3%
Population Mitochondria Different-Phenotype (%) [4]: 1% and 4%
Population Mitotic Cells (%) [4]: 13% and 0%
Population Normal (%) [4]: 97% and 100%
Population Pyknosed Nuclei (%) [4]: 6% and 2%
Population Tubulin-Different-Phenotype (%) [4]: 2% and 3%
Total Cell Count [4]: 240 and 103
Population Apoptotic (%) [5]: 74% and 81%
Population Fragmented Nuclei (%) [5]: 14% and 13%
Population Healthy Nuclei (%) [5]: 78% and 76%
Population Hoechst High Intensity Objects (%) [5]: 1%
Population Membrane Permeable-Phenotype (%) [5]: 2% and 5%
Population Mitochondria Different-Phenotype (%) [5]: 2%
Population Mitotic Cells (%) [5]: 25% and 18%
Population Normal (%) [5]: 98%
Population Pyknosed Nuclei (%) [5]: 6% and 10%
Population Tubulin-Different-Phenotype (%) [5]: 2% and 1%
Total Cell Count [5]: 484 and 253
Population Apoptotic (%) [6]: 90% and 100%
Population Fragmented Nuclei (%) [6]: 23% and 17%
Population Healthy Nuclei (%) [6]: 70% and 74%
Population Hoechst High Intensity Objects (%) [6]: 1% and 0%
Population Membrane Permeable-Phenotype (%) [6]: 5% and 3%
Population Mitochondria Different-Phenotype (%) [6]: 1% and 6%
Population Mitotic Cells (%) [6]: 10% and 0%
Population Normal (%) [6]: 98% and 100%
Population Pyknosed Nuclei (%) [6]: 6% and 7%
Population Tubulin-Different-Phenotype (%) [6]: 2%
Total Cell Count [6]: 333 and 152

CN(C)c1ccnc2sc3c(=O)n(N4CCCCCC4)cnc3c12
Population Apoptotic (%) [1]: 81% and 87%
Population Fragmented Nuclei (%) [1]: 19% and 16%
Population Healthy Nuclei (%) [1]: 72% and 77%
Population Hoechst High Intensity Objects (%) [1]: 1%
Population Membrane Permeable-Phenotype (%) [1]: 4% and 6%
Population Mitochondria Different-Phenotype (%) [1]: 2%
Population Mitotic Cells (%) [1]: 18% and 12%
Population Normal (%) [1]: 98%
Population Pyknosed Nuclei (%) [1]: 7% and 6%
Population Tubulin-Different-Phenotype (%) [1]: 2%
Total Cell Count [1]: 284 and 132
Population Apoptotic (%) [2]: 41% and 88%
Population Fragmented Nuclei (%) [2]: 30% and 18%
Population Healthy Nuclei (%) [2]: 56% and 71%
Population Hoechst High Intensity Objects (%) [2]: 4% and 5%
Population Membrane Permeable-Phenotype (%) [2]: 30% and 23%
Population Mitochondria Different-Phenotype (%) [2]: 14% and 27%
Population Normal (%) [2]: 95% and 94%
Population Pyknosed Nuclei (%) [2]: 12% and 9%
Population Tubulin-Different-Phenotype (%) [2]: 20% and 22%
Total Cell Count [2]: 249 and 101
Population Apoptotic (%) [3]: 87% and 72%
Population Fragmented Nuclei (%) [3]: 16% and 15%
Population Healthy Nuclei (%) [3]: 72% and 76%
Population Hoechst High Intensity Objects (%) [3]: 2%
Population Membrane Permeable-Phenotype (%) [3]: 3% and 6%
Population Mitochondria Different-Phenotype (%) [3]: 3%
Population Mitotic Cells (%) [3]: 12% and 27%
Population Normal (%) [3]: 97%
Population Pyknosed Nuclei (%) [3]: 10% and 7%
Population Tubulin-Different-Phenotype (%) [3]: 1% and 4%
Total Cell Count [3]: 326 and 150
Population Apoptotic (%) [4]: 68% and 100%
Population Fragmented Nuclei (%) [4]: 28% and 11%
Population Healthy Nuclei (%) [4]: 56% and 75%
Population Hoechst High Intensity Objects (%) [4]: 4% and 3%
Population Membrane Permeable-Phenotype (%) [4]: 22% and 23%
Population Mitochondria Different-Phenotype (%) [4]: 15% and 25%
Population Normal (%) [4]: 95% and 96%
Population Pyknosed Nuclei (%) [4]: 15% and 13%
Population Tubulin-Different-Phenotype (%) [4]: 14% and 24%
Total Cell Count [4]: 260 and 108
Population Apoptotic (%) [5]: 90% and 92%
Population Fragmented Nuclei (%) [5]: 17% and 15%
Population Healthy Nuclei (%) [5]: 74% and 72%
Population Hoechst High Intensity Objects (%) [5]: 2%
Population Membrane Permeable-Phenotype (%) [5]: 4% and 5%
Population Mitochondria Different-Phenotype (%) [5]: 1% and 5%
Population Mitotic Cells (%) [5]: 9% and 7%
Population Normal (%) [5]: 97%
Population Pyknosed Nuclei (%) [5]: 8% and 11%
Population Tubulin-Different-Phenotype (%) [5]: 2%
Total Cell Count [5]: 486 and 239
Population Apoptotic (%) [6]: 68% and 72%
Population Fragmented Nuclei (%) [6]: 28% and 15%
Population Healthy Nuclei (%) [6]: 57% and 61%
Population Hoechst High Intensity Objects (%) [6]: 4% and 9%
Population Membrane Permeable-Phenotype (%) [6]: 15% and 21%
Population Mitochondria Different-Phenotype (%) [6]: 11% and 19%
Population Mitotic Cells (%) [6]: 31% and 27%
Population Normal (%) [6]: 95% and 90%
Population Pyknosed Nuclei (%) [6]: 14% and 22%
Total Cell Count [6]: 325 and 140
